We go through one molecule from ChEMBL document CHEMBL3046951, “Volatile constituents from the leaves of Callicarpa japonica Thunb. and their antibacterial activities” (2004).

What all share (type): functional
Assay [1] has as its system Vibrio parahaemolyticus. The assay can be described thus: Antimicrobial activity against Vibrio parahaemolyticus ATCC 33844 assessed as growth inhibition rate at 13.56 mg/l after 72 hr by spectrophotometry. As to conditions: ATCC 33844, 72 h, read-out: GI.
For assay [2], the system named is Listeria monocytogenes. The experiment in a line: Antimicrobial activity against Listeria monocytogenes ATCC 19111 assessed as growth inhibition rate at 13.56 mg/l after 72 hr by spectrophotometry. As to conditions: ATCC 19111, 72 h, read-out: GI. The gist of the method: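 L. monocytogenes was grown at 30 °C in tryptic soy broth, subcultured for 18 h, and exposed to pure volatile compounds (>95% purity). Growth was followed by Bioscreen C optical density every 24 h for 72 h against a 10% Tween 80 control.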

Assay [3] has as its system Bacillus cereus. The experiment in a line: Antimicrobial activity against Bacillus cereus ATCC 11778 assessed as growth inhibition rate at 13.56 mg/l after 72 hr by spectrophotometry. As to conditions: ATCC 11778, 72 h, read-out: GI. The gist of the method:
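Pure volatile compounds (purity >95%; one at 90%) were tested against B. cereus ATCC 11778. The strain was grown at 30 °C in nutrient broth for 24 h, then subcultured for 18 h. Optical density was read in a Bioscreen C every 24 h for 72 h, with 10% Tween 80 as the control.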

Assay [4] deals with Staphylococcus aureus. The experiment in a line: Antimicrobial activity against Staphylococcus aureus ATCC 25923 assessed as growth inhibition rate at 13.56 mg/l after 72 hr by spectrophotometry. As to conditions: ATCC 25923, 72 h, read-out: GI.
Assay [5] has as its system Salmonella typhimurium. The assay can be described thus: Antimicrobial activity against Salmonella enterica subsp. enterica serovar Typhimurium ATCC 14028 assessed as growth inhibition rate at 13.56 mg/l after 72 hr by spectrophotometry. The note with it: ATCC 14028, 72 h, read-out: GI. The gist of the method:
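Salmonella Typhimurium ATCC 14028 grown in nutrient broth at 30 °C, precultured 24 h, then subcultured 1:100 for 18 h before testing. Single volatile compounds (>95% pure) were added. OD was read every 24 h over 72 h in a Bioscreen C, with 10% Tween 80 as the comparison control.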

The subject of assay [6] is Escherichia coli. The assay can be described thus: Antimicrobial activity against Escherichia coli O157:H7 ATCC 43894 assessed as growth inhibition rate at 13.56 mg/l after 72 hr by spectrophotometry. The note with it: O157:H7 ATCC 43894, 72 h, read-out: GI.

On to `CCC/C=C/CO`, for which the inhibition of growth at 13.56 µg/mL in assay [1] worked out at 38.6%; in assay [2], 19.2%; in assay [3], 52.5%; in assay [4], 29.5%; in assay [5], 29.1%; in assay [6], 31.8%.
